# Records with an inconclusive call do not appear. The source made the active and inactive calls.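 Rule for the calls: active = toxic compounds, with cells under 80% alive at a tested dose; inconclusive = one replicate called active, the other inactive; inactive = the rest.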
# Test system: Bladder 5637 cells viability, CellTiter-Glo, 72 h
# Test: cytotoxicity in 5637 bladder cells, dose response, cytotoxicity control for bacterial capsule biogenesis inhibitors, cell-based, set 4 (AID 588399)
# Conditions: not given
# Method in brief: (§1)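 Benchmarks: Hyamine toxic control, untreated cells reference; system: bladder carcinoma 5637 cell line; replication: duplicate testing of each compound; incubation: 72 h treatment; compound: 8 concentrations, 2.3–300 µM; measured by: CellTiter-Glo luminescence; evaluation: % viability vs untreated cells, CC50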
row,SMILES,CC50
1,COc1ccc2nc(NC(=O)c3cc(Br)c(Br)s3)[nH]c2c1,< 2.34 µM
2,COc1ccc2nc(NC(=O)c3ccc(Br)s3)[nH]c2c1,4.43 µM
3,O=C(Nc1ccc(Cl)cc1)c1ccc2[nH]ccc2c1,14.1 µM
4,O=C(Nc1nc2ccc(OC(F)(F)F)cc2s1)c1ccc(Br)s1,24.6 µM
5,O=C(Nc1cccnc1)c1ccc2ncsc2c1,28.3 µM

# Test system: not listed separately
# Test: as above
# Conditions: Bladder 5637 cells viability, CellTiter-Glo, 72 h; at 300 µM (top of the series)
# Method in brief: as §1
row,SMILES,viability
1,COc1ccc(NC(=O)c2ccc3nc[nH]c3c2)cc1,104% (inactive)
2,O=C(NCc1ccco1)c1ccc2nc[nH]c2c1,111% (inactive)
3,O=C(Nc1ccc(Br)cc1)c1ccc2ncsc2c1,142% (inactive)
4,O=C(Nc1ccccn1)c1ccc2nc[nH]c2c1,94.7% (inactive)
5,O=C(Nc1ccc(F)cc1)c1ccc2nc[nH]c2c1,83% (inactive)
